The subject of data set [1] is Leishmania donovani. Briefly: Antileishmanial activity against Leishmania donovani amastigote infected in mouse J774A.1 cells after 72 hrs by luciferase reporter gene assay. The data set is classed as functional, organism-based. To be noted: J774.A1, 72 h. The essentials:
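Macrophages seeded at 4×10^4 cells/well in RPMI-1640 + 10% FCS, 37 °C CO2, 24 h; then infected with stationary-phase luciferase-expressing promastigotes (4×10^5/well), which transform to amastigotes. Compounds at 2-fold dilutions, 7 points from 40 µM, 72 h. Read-out: luminescence after Steady Glo in PBS. IC50 by nonlinear regression of concentration-response, four-parameter Hill equation.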

Data set [2] relates to Leishmania donovani. Briefly: Leishmanicidal activity against Leishmania donovani MHOM/IN/80/Dd8 infected in golden hamster at 50 mg/kg, ip for 5 consecutive days measured on day 7 of last drug administration by Giemsa staining method. Type of data set: functional. To be noted: MHOM/IN/80/Dd8, ip, 168 h, route intraperitoneal. In a few lines:
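Inbred hamsters of either sex, 40-45 g, infected intracardially with 1×10^7 amastigotes; infection establishes in 15-20 days. Only animals with +1 infection (5-15 amastigotes/100 spleen nuclei) on pre-treatment spleen biopsy were used, randomized by parasite burden, 5-6 per group. i.p. dosing began 2 days after biopsy. Giemsa amastigote counts; PI = 100 − [ANAT×100/(INAT×TIUC)].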

The nature of data set [3]: Selectivity index, ratio of CC50 for human KB cells to IC50 for Leishmania donovani amastigote infected in mouse J774A.1 cells. The data set is classed as functional. In a few lines: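 SI computed as CC50 in KB cells (MTT, 72 h) divided by IC50 against amastigotes in luciferase-reporter infected J774A.1 macrophages (72 h).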
Data set [4] is described as follows: Cytotoxicity against human KB cells after 72 hrs by MTT assay. The data set is classed as cell-based. In a few lines: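 Exponentially growing cells at 1×10^5/well, 72 h at 37 °C, humidified CO2, with compounds at 3-fold dilutions, 7 points from 400 µM. Compounds dissolved in DMSO, diluted in complete medium. DMSO vehicle wells; podophyllotoxin reference. MTT (5 mg/ml in PBS) 2 h at 37 °C, formazan dissolved in DMSO, absorbance 544 nm. CC50 is the concentration giving 50% viability loss versus medium-only cells, estimated per Huber and Koella.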

Bounds are passed on as bounds.

In the data set with Leishmania donovani [1], `CC1=C(/C=C/C2=NN(c3ccccc3)C(c3ccc(Cl)cc3)C2)C(C)(C)CCC1` (stereo not drawn) yielded an IC50 above 20 µM.
In turn, `CC1=C(/C=C/C2=NN(c3ccccc3)C(c3cccc(Cl)c3)C2)C(C)(C)CCC1` (stereo not drawn) displayed an IC50 in the data set with Leishmania donovani [1] above 40 µM.
Still for that read-out and setting: the value for `CC1=C(/C=C/C2=NN(c3ccccc3)C(c3ccc(F)cc3)C2)C(C)(C)CCC1` (stereo not drawn) was above 40 µM; that for `CC1=C(/C=C/C2=NN(c3ccccc3)C(c3ccc(OCc4ccccc4)cc3)C2)C(C)(C)CCC1` (stereo not drawn) was above 40 µM; that for `CC1=CCCC(C)(C)C1/C=C/C1=NN(c2ccccc2)C(c2ccccc2[N+](=O)[O-])C1` (stereo not drawn) was above 20 µM.
Take `CC1=CCCC(C)(C)C1/C=C/C1=NN(c2ccccc2)C(c2ccc([N+](=O)[O-])cc2)C1` (stereo not drawn): in the data set on Leishmania donovani [1], the IC50 is above 40 µM.
On the same count and under the same terms, the value for `CC1=CCCC(C)(C)C1/C=C/C1=NN(c2ccccc2)C(c2ccc(F)cc2)C1` (stereo not drawn) was above 40 µM.
The same measure, in the same setting: under `COc1ccc(C2CC(/C=C/C3C(C)=CCCC3(C)C)=NN2c2ccccc2)cc1OC` (stereo not drawn) stands above 20 µM.
In the data set with Leishmania donovani [1], `COc1cc(C2CC(/C=C/C3C(C)=CCCC3(C)C)=NN2c2ccccc2)cc(OC)c1OC` (stereo not drawn) registered a half-maximal inhibitory concentration (IC50) above 20 µM.
The compound `CC1=CCCC(C)(C)C1/C=C/c1cc(-c2ccccc2[N+](=O)[O-])n(-c2ccccc2)n1` (stereo not drawn) had an IC50 in the data set with Leishmania donovani [1] above 40 µM.
On the same count and under the same terms, the value for `CC1=CCCC(C)(C)C1/C=C/c1cc(-c2ccc([N+](=O)[O-])cc2)n(-c2ccccc2)n1` (stereo not drawn) was above 40 µM.
On the same count and under the same terms, under `CC1=CCCC(C)(C)C1/C=C/c1cc(-c2ccc(F)cc2)n(-c2ccccc2)n1` (stereo not drawn) stands above 40 µM; under `COc1ccc(-c2cc(/C=C/C3C(C)=CCCC3(C)C)nn2-c2ccccc2)cc1OC` (stereo not drawn), above 20 µM; under `COc1cc(-c2cc(/C=C/C3C(C)=CCCC3(C)C)nn2-c2ccccc2)cc(OC)c1OC` (stereo not drawn), above 40 µM.
Take `CC1=C(/C=C/C2=NN(c3ccccc3)C(c3ccccc3[N+](=O)[O-])C2)C(C)(C)CCC1` (stereo not drawn): the IC50 in the data set with Leishmania donovani [1] is above 20 µM.
The same measure, in the same setting: the value for `CC1=C(/C=C/C2=NN(c3ccccc3)C(c3ccc([N+](=O)[O-])cc3)C2)C(C)(C)CCC1` (stereo not drawn) was above 40 µM.
`CC1=C(/C=C/C2=NN(c3ccccc3)C(c3cccc([N+](=O)[O-])c3)C2)C(C)(C)CCC1` (stereo not drawn) showed an inhibition in vivo at 50 mg/kg in the data set with Leishmania donovani [2] of 7.13%. Further, in data set [3], the “Ratio CC50/IC50” value was found to be 16.48. This compound also returned a CC50 at 72 h in data set [4] of 279 µM. The same compound registered a half-maximal inhibitory concentration (IC50) in the data set with Leishmania donovani [1] of 16.9 µM.
For `COc1ccc(C2CC(/C=C/C3=C(C)CCCC3(C)C)=NN2c2ccccc2)cc1OC` (stereo not drawn) the same measures were 80.8%, 29.46, 221 µM and 7.49 µM.
As to `COc1cc(C2CC(/C=C/C3=C(C)CCCC3(C)C)=NN2c2ccccc2)cc(OC)c1OC` (stereo not drawn), the IC50 in the data set on Leishmania donovani [1] is above 20 µM.
In turn, `CC1=C(/C=C/C2=NN(c3ccccc3)C(c3ccccc3Cl)C2)C(C)(C)CCC1` (stereo not drawn) gave an IC50 in the data set on Leishmania donovani [1] above 20 µM.
Compound `CCCCCCCCCCCCCCCCOP(=O)([O-])OCC[N+](C)(C)C` [MILTEFOSINE] registered an inhibition in vivo at 50 mg/kg in the data set on Leishmania donovani [2] of 95.3%. Also, the “Ratio CC50/IC50” value in data set [3] worked out at 0.26.

Values taken from ChEMBL document CHEMBL2331481, “Chemotherapy of leishmaniasis part X: synthesis and bioevaluation of novel terpenyl heterocycles” (Bioorg Med Chem Lett, 2013).
